The text below walks through data of ChEMBL document CHEMBL4261548, “Mitochondria-targeted betulinic and ursolic acid derivatives: synthesis and anticancer activity” (Medchemcomm, 2017).

Assay [1] has as its system HCT-116. Put plainly: Induction of apoptosis in human HCT116 cells assessed as release of cytochrome C from mitochondria at 3.5 uM by SDS/PAGE analysis. Format: functional, cell-based. Put shortly:
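HCT116 cells at about 1 × 10^6 per 100 μl were permeabilized with 0.01% digitonin in 150 mM KCl, 1 mM MgCl2, 0.2 mM EGTA and 5 mM Tris for 10 min at room temperature. Supernatant (cytosol) and pellet (mitochondria) were separated by centrifugation. Cytochrome c in each fraction was detected by 15% SDS-PAGE and western blot.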

A short description of assay [2]: Cytotoxicity against human Tet21N cells assessed as decrease in cell viability by trypan blue test. It counts as functional, cell-based.
Another assay has as its system Splenocyte. Put plainly: Cytotoxicity against BALB/c mouse splenocytes assessed as decrease in cell viability by trypan blue test. Format: cell-based.
Another assay relates to MCF7. The assay can be described thus: Cytotoxicity against human MCF7 cells assessed as decrease in cell viability by trypan blue test. Format: functional, cell-based.
Assay [3] relates to HCT-116. The assay can be described thus: Cell cycle arrest in human HCT116 cells assessed as accumulation at sub-G1 phase by propidium iodide staining-based flow cytometric method (reference value: 0.8%). Format: functional.
The species entered for assay [4] is Homo sapiens. The assay can be described thus: Induction of apoptosis in human Tet21N cells assessed as caspase-3 cleavage using DEVD-AMC as substrate by fluorescence assay. Format: functional, cell-based.
The test system of assay [5] is HCT-116. Put plainly: Inhibition of mitochondrial respiration in human HCT116 cells after 24 hrs in presence of oligomycin/CCCP/rotenone/antimycin. Format: functional, cell-based. The gist of the method: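 About 15 000 HCT116 cells per well adhered overnight and were treated for 24 h. They were then held 1 h at 37 °C without CO2 in unbuffered DMEM (5 mM glucose, 2 mM glutamine, pH 7.4). Oxygen consumption was measured by Seahorse XF-96: basal, then sequential oligomycin, CCCP, and rotenone plus antimycin A. Data were normalized to total protein per well.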

The subject of assay [6] is HCT-116. Put plainly: Induction of apoptosis in human HCT116 cells assessed as caspase-3 cleavage using DEVD-AMC as substrate by fluorescence assay. It counts as functional, cell-based.
Assay [7] is filed under the species Homo sapiens. The assay can be described thus: Induction of apoptosis in human SK-N-BE(2) cells assessed as PARP cleavage at 50 uM by Western blot analysis. Format: functional, cell-based. The gist of the method:
(§1)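 Whole-cell lysates in lysis buffer with protease inhibitors, 10 min room temperature; insoluble material cleared at 13 000 rpm, 20 min, 4 °C; equal protein loaded for SDS-PAGE and blotted; membranes blocked 1 h in 5% non-fat milk; PARP cleavage detected by ECL. HCT116 and RKO in DMEM, SK-N-BE(2) and Tet21N in RPMI 1640 with 10% FCS; Tet21N medium also hygromycin 100 μg ml–1 and geneticin 200 μg ml–1.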

The subject of assay [8] is HCT-116. The assay can be described thus: Induction of apoptosis in human HCT116 cells assessed as PARP cleavage at 20 uM by Western blot analysis. It counts as functional, cell-based. The gist of the method:
as §1
(In general: Immunoblotting shows a protein as a band on a membrane.)

For assay [9], the system named is HCT-116. Put plainly: Inhibition of mitochondrial respiration in human HCT116 cells at 1 to 2 uM after 24 hrs in presence of oligomycin/CCCP/rotenone/antimycin. Format: functional, cell-based. The gist of the method:
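About 15 000 cells per well adhered overnight, then treated 24 h. Washed and held 1 h at 37 °C without CO2 in unbuffered DMEM (5 mM glucose, 2 mM glutamine, pH 7.4). Seahorse XF-96 oxygen consumption read: basal, then oligomycin (proton leak), CCCP (spare capacity), rotenone plus antimycin A (non-mitochondrial). Normalized to total protein per well.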

The next assay deals with RKO. The assay can be described thus: Induction of apoptosis in human RKO cells assessed as PARP cleavage at 50 uM by Western blot analysis. Format: functional, cell-based. The gist of the method:
as §1

The species named for assay [10] is Homo sapiens. The assay can be described thus: Induction of apoptosis in human Tet21N cells assessed as PARP cleavage at 5 to 15 uM by Western blot analysis. It counts as functional, cell-based. The gist of the method:
as §1

pIC50: −log10 of the molar value. The source made the active and inactive calls. The calls are words filed in the database; no cut-off is given here.

One may read the pIC50 as −log10 of the IC50, conventionally taken in molar units. Take `C[C@H]1[C@H](C)CC[C@]2(C(=O)OCCOCCOCC[P+](c3ccccc3)(c3ccccc3)c3ccccc3)CC[C@]3(C)C(=CC[C@@H]4[C@@]5(C)CC[C@H](OC(=O)C(Cl)Cl)C(C)(C)[C@@H]5CC[C@]43C)[C@H]12`: in the assay with HCT-116 [1], the result was Active. For the same molecule, the pIC50 in assay [2] (Homo sapiens) was 5.93; in the assay with Splenocyte, 5.95; in the assay on MCF7 (Homo sapiens, MCF7) it was 5.41.

Take `C[C@H]1[C@H](C)CC[C@]2(C(=O)OCCCC[P+](c3ccccc3)(c3ccccc3)c3ccccc3)CC[C@]3(C)C(=CC[C@@H]4[C@@]5(C)CC[C@H](OC(=O)C(Cl)Cl)C(C)(C)[C@@H]5CC[C@]43C)[C@H]12`: the result in the assay with HCT-116 [1] was Active. The negative logarithm of the IC50 (pIC50) is 5.36 in [2] (Homo sapiens); 5.76 in the assay with Splenocyte; 5.56 in the assay on MCF7 (Homo sapiens, MCF7).

As to `C=C(C)[C@@H]1CC[C@]2(C(=O)OCCOCCOCC[P+](c3ccccc3)(c3ccccc3)c3ccccc3)CC[C@]3(C)[C@H](CC[C@@H]4[C@@]5(C)CC[C@H](OC(C)=O)C(C)(C)[C@@H]5CC[C@]43C)[C@@H]12` [listing 1 of 2 here], the negative logarithm of the IC50 (pIC50) in assay [2] is 5.89; in the assay with MCF7 (mcf7) it was 5.82.

As for `C[C@H]1[C@H](C)CC[C@]2(C(=O)OCCOCCOCC[P+](c3ccccc3)(c3ccccc3)c3ccccc3)CC[C@]3(C)C(=CC[C@@H]4[C@@]5(C)CC[C@H](O)C(C)(C)[C@@H]5CC[C@]43C)[C@H]12`, the result in the assay with HCT-116 [1] was Active. In addition, the negative-log IC50 (pIC50) is 6.09 in [2] (Homo sapiens) and 5.80 in the assay with MCF7 (Homo sapiens, MCF7).

With `C=C(C)[C@@H]1CC[C@]2(C(=O)OCCOCCOCC[P+](c3ccccc3)(c3ccccc3)c3ccccc3)CC[C@]3(C)[C@H](CC[C@@H]4[C@@]5(C)CC[C@H](OC(C)=O)C(C)(C)[C@@H]5CC[C@]43C)[C@@H]12.[Br-]`, the negative logarithm of the IC50 (pIC50) in assay [2] (Homo sapiens) is 6.01; in the assay with MCF7 (Homo sapiens, MCF7), 6.07. Also, the Activity in the assay on HCT-116 [3] worked out at 29.9%.

As for `C=C(C)[C@@H]1CC[C@]2(C(=O)OCCOCCOCC[P+](c3ccccc3)(c3ccccc3)c3ccccc3)CC[C@]3(C)[C@H](CC[C@@H]4[C@@]5(C)CC[C@H](O)C(C)(C)[C@@H]5CC[C@]43C)[C@@H]12`, the outcome in the assay filed under Homo sapiens [4], with HCT-116 [1] and in the assay with HCT-116 [6] was Active. Also, in the assay with HCT-116 [5], the inhibition entry was “Dose-dependent effect”. For the same molecule, the pIC50 in assay [2] (Homo sapiens) was 6.13; in the assay with MCF7 (Homo sapiens, MCF7), 6.15.

Take `C=C(C)[C@@H]1CC[C@]2(C(=O)O)CC[C@]3(C)[C@H](CC[C@@H]4[C@@]5(C)CC[C@H](O)C(C)(C)[C@@H]5CC[C@]43C)[C@@H]12` [BETULINIC ACID]: the result in the assay listed under Homo sapiens [7], in the assay on HCT-116 [8], in the assay with RKO and in the assay filed under Homo sapiens [10] was Active. Moreover, the outcome in the assay listed under Homo sapiens [4], in the assay on HCT-116 [1] and in the assay on HCT-116 [6] was inactive. For the same molecule, the inhibition entry in the assay with HCT-116 [9] was “inactive”. The pIC50 in the assay on MCF7 (Homo sapiens, MCF7) was under 4.60. Moreover, the Activity in the assay with HCT-116 [3] is recorded as 2.2%.

For `C=C(C)[C@@H]1CC[C@]2(C(=O)OCCOCCOCC[P+](c3ccccc3)(c3ccccc3)c3ccccc3)CC[C@]3(C)[C@H](CC[C@@H]4[C@@]5(C)CC[C@H](OC(C)=O)C(C)(C)[C@@H]5CC[C@]43C)[C@@H]12` [listing 2 of 2 here], the result in the assay on HCT-116 [1] was Active. Besides, the inhibition entry in the assay with HCT-116 [5] was “Dose-dependent effect”.

Consider `C=C(C)[C@@H]1CC[C@]2(C(=O)OCCCC[P+](c3ccccc3)(c3ccccc3)c3ccccc3)CC[C@]3(C)[C@H](CC[C@@H]4[C@@]5(C)CC[C@H](OC(=O)C(Cl)Cl)C(C)(C)[C@@H]5CC[C@]43C)[C@@H]12`, for which the result with HCT-116 [1] was Active. The negative-log IC50 (pIC50) was 5.90 in assay [2] (Homo sapiens); 5.71 with Splenocyte; 6.10 with MCF7 (Homo sapiens, MCF7).

Regarding `C[C@H]1[C@H](C)CC[C@]2(C(=O)O)CC[C@]3(C)C(=CC[C@@H]4[C@@]5(C)CC[C@H](OC(=O)C(Cl)Cl)C(C)(C)[C@@H]5CC[C@]43C)[C@H]12`, the pIC50 in assay [2] (Homo sapiens) is under 5.00; in the assay with MCF7 (Homo sapiens, MCF7) it was under 4.70.

For the molecule `C=C(C)[C@@H]1CC[C@]2(C(=O)OCCOCCOCC[P+](c3ccccc3)(c3ccccc3)c3ccccc3)CC[C@]3(C)[C@H](CC[C@@H]4[C@@]5(C)CC[C@H](OC(=O)C(Cl)Cl)C(C)(C)[C@@H]5CC[C@]43C)[C@@H]12`, the result with HCT-116 [1] was Active. Moreover, the negative-log IC50 (pIC50) in [2] (Homo sapiens) is 6.02; with Splenocyte it was 6.18; in the assay on MCF7 (Homo sapiens, MCF7), 5.64.

On to `C=C(C)[C@@H]1CC[C@]2(C(=O)O)CC[C@]3(C)[C@H](CC[C@@H]4[C@@]5(C)CC[C@H](OC(=O)C(Cl)Cl)C(C)(C)[C@@H]5CC[C@]43C)[C@@H]12`, for which the negative-log IC50 (pIC50) in [2] (Homo sapiens) was 5.31; in the assay on MCF7 (Homo sapiens, MCF7), 4.80.
